# Measured values reported in ChEMBL document CHEMBL3751743, “Synthesis and anti-cancer screening of novel heterocyclic-(2H)-1,2,3-triazoles as potential anti-cancer agents” (Medchemcomm, 2015).
# Columns and labels:
# [1] = Cytotoxicity against human DU145 cells after 48 hrs by SRB assay; type: functional; conditions: DU-145, 48 h
# Procedure, shortened: (§1)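 NCI-60 five-dose screen: compounds dissolved in DMSO/H2O, tested at five 10-fold dilutions (10^-4 to 10^-8 M) for 48 h. Growth measured by sulforhodamine B optical density at time zero and after 48 h drug or vehicle exposure. Percentage growth calculated relative to control. GI50 is the molar concentration giving 50% reduction in net cell growth versus day-0 cell numbers.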
# [2] = tested on: MCF7; test: Cytotoxicity against human MCF7 cells after 48 hrs by SRB assay; type: functional; conditions: MCF7, 48 h; procedure, shortened: as §1
# [3] = tested on: MDA-MB-231; test: Cytotoxicity against human MDA-MB-231 cells after 48 hrs by SRB assay; type: functional; conditions: MDA-MB-231, 48 h; procedure, shortened: as §1
# [4] = Cytotoxicity against human Hs 578T cells after 48 hrs by SRB assay; type: functional; procedure, shortened: as §1
# [5] = Cytotoxicity against human BT549 cells after 48 hrs by SRB assay; type: functional; conditions: BT-549, 48 h; procedure, shortened: as §1
# [6] = tested on: T47D; test: Cytotoxicity against human T47D cells after 48 hrs by SRB assay; type: functional
# Procedure, shortened: (§2)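 NCI-60 five-dose screen. Compounds dissolved in DMSO/H2O and tested at five 10-fold dilutions (10^-4 to 10^-8 M) for 48 h. Growth read by sulforhodamine B optical density at time zero and after 48 h of exposure to compound or vehicle. Percent growth calculated against control. GI50 is the molar concentration giving 50% reduction in net cell growth relative to cell number on day 0.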
# [7] = tested on: MDA-MB-468; test: Cytotoxicity against human MDA-MB-468 cells after 48 hrs by SRB assay; type: functional; conditions: MDA-MB-468, 48 h; procedure, shortened: as §1
# [8] = molecular target: Tubulin (Sus scrofa, UniProt P02554+P02550); test: Inhibition of porcine brain tubulin polymerization by spectrophotometric analysis
# Procedure, shortened: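 Tubulin at 4 mg/mL in cold 80 mM PIPES pH 6.9 with 2 mM MgCl2, 0.5 mM EGTA, GTP and 10% glycerol. Compound (added as 10x stock in 50% DMSO) or DMSO was preincubated 2 min at 37 °C in a prewarmed plate. Cold tubulin was then added, and polymerization at 37 °C was followed by A340 over time. Dose-response, mean ± s.d., n=3.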
# [9] = tested on: CCRF-CEM; test: Cytotoxicity against human CCRF-CEM cells after 48 hrs by SRB assay; type: functional; procedure, shortened: as §1
# [10] = Cytotoxicity against human HL-60(TB) cells after 48 hrs by SRB assay; type: functional; conditions: HL-60, 48 h; procedure, shortened: as §1
# [11] = tested on: K562; test: Cytotoxicity against human K562 cells after 48 hrs by SRB assay; type: functional; conditions: K562, 48 h; procedure, shortened: as §1
# [12] = Cytotoxicity against human MOLT4 cells after 48 hrs by SRB assay; type: functional; conditions: MOLT-4, 48 h; procedure, shortened: as §1
# [13] = Cytotoxicity against human RPMI8226 cells after 48 hrs by SRB assay; type: functional; conditions: RPMI-8226, 48 h; procedure, shortened: as §1
# [14] = tested on: SR; test: Cytotoxicity against human SR cells after 48 hrs by SRB assay; type: functional; procedure, shortened: as §1
# [15] = tested on: A549; test: Cytotoxicity against human A549 cells after 48 hrs by SRB assay; type: functional; conditions: A549, 48 h; procedure, shortened: as §1
# [16] = Cytotoxicity against human HOP92 cells after 48 hrs by SRB assay; type: functional; conditions: HOP-92, 48 h; procedure, shortened: as §1
# [17] = tested on: NCI-H226; test: Cytotoxicity against human NCI-H226 cells after 48 hrs by SRB assay; type: functional; conditions: NCI-H226, 48 h; procedure, shortened: as §1
# [18] = tested on: NCI-H23; test: Cytotoxicity against human NCI-H23 cells after 48 hrs by SRB assay; type: functional; conditions: NCI-H23, 48 h; procedure, shortened: as §1
# [19] = tested on: NCI-H460; test: Cytotoxicity against human NCI-H460 cells after 48 hrs by SRB assay; type: functional; conditions: NCI-H460, 48 h; procedure, shortened: as §1
# [20] = tested on: NCI-H522; test: Cytotoxicity against human NCI-H522 cells after 48 hrs by SRB assay; type: functional; conditions: NCI-H522, 48 h; procedure, shortened: as §1
# [21] = Cytotoxicity against human COLO205 cells after 48 hrs by SRB assay; type: functional; conditions: COLO 205, 48 h; procedure, shortened: as §1
# [22] = Cytotoxicity against human HCC2998 cells after 48 hrs by SRB assay; type: functional; conditions: HCC 2998, 48 h; procedure, shortened: as §1
# [23] = Cytotoxicity against human HCT116 cells after 48 hrs by SRB assay; type: functional; conditions: HCT-116, 48 h; procedure, shortened: as §1
# [24] = Cytotoxicity against human HCT15 cells after 48 hrs by SRB assay; type: functional; conditions: HCT-15, 48 h; procedure, shortened: as §1
# [25] = tested on: HT-29; test: Cytotoxicity against human HT-29 cells after 48 hrs by SRB assay; type: functional; conditions: HT-29, 48 h; procedure, shortened: as §1
# [26] = tested on: KM12; test: Cytotoxicity against human KM12 cells after 48 hrs by SRB assay; type: functional; conditions: KM12, 48 h; procedure, shortened: as §1
# [27] = Cytotoxicity against human SW620 cells after 48 hrs by SRB assay; type: functional; conditions: SW-620, 48 h; procedure, shortened: as §1
# [28] = Cytotoxicity against human SF268 cells after 48 hrs by SRB assay; type: functional; conditions: SF-268, 48 h; procedure, shortened: as §1
# [29] = Cytotoxicity against human SF295 cells after 48 hrs by SRB assay; type: functional; conditions: SF-295, 48 h; procedure, shortened: as §1
# [30] = Cytotoxicity against human SF539 cells after 48 hrs by SRB assay; type: functional; conditions: SF-539, 48 h; procedure, shortened: as §1
# [31] = Cytotoxicity against human SNB19 cells after 48 hrs by SRB assay; type: functional; conditions: SNB-19, 48 h; procedure, shortened: as §1
# [32] = Cytotoxicity against human SNB75 cells after 48 hrs by SRB assay; type: functional; conditions: SNB-75, 48 h; procedure, shortened: as §1
# [33] = tested on: U-251; test: Cytotoxicity against human U251 cells after 48 hrs by SRB assay; type: functional; conditions: U-251, 48 h; procedure, shortened: as §2
# [34] = Cytotoxicity against human LOXIMVI cells after 48 hrs by SRB assay; type: functional; conditions: LOX IMVI; procedure, shortened: as §1
# [35] = tested on: M14; test: Cytotoxicity against human M14 cells after 48 hrs by SRB assay; type: functional; conditions: M14, 48 h; procedure, shortened: as §1
# [36] = tested on: MDA-MB-435; test: Cytotoxicity against human MDA-MB-435 cells after 48 hrs by SRB assay; type: functional; conditions: MDA-MB-435, 48 h; procedure, shortened: as §1
# [37] = tested on: SK-MEL-2; test: Cytotoxicity against human SK-MEL-2 cells after 48 hrs by SRB assay; type: functional; conditions: SK-MEL-2, 48 h; procedure, shortened: as §1
# [38] = tested on: SK-MEL-5; test: Cytotoxicity against human SK-MEL-5 cells after 48 hrs by SRB assay; type: functional; conditions: SK-MEL-5, 48 h; procedure, shortened: as §1
# [39] = Cytotoxicity against human UACC257 cells after 48 hrs by SRB assay; type: functional; conditions: UACC-257, 48 h; procedure, shortened: as §2
# [40] = Cytotoxicity against human UACC62 cells after 48 hrs by SRB assay; type: functional; conditions: UACC-62, 48 h; procedure, shortened: as §2
# [41] = Cytotoxicity against human OVCAR3 cells after 48 hrs by SRB assay; type: functional; conditions: OVCAR-3, 48 h; procedure, shortened: as §1
# [42] = Cytotoxicity against human OVCAR4 cells after 48 hrs by SRB assay; type: functional; conditions: OVCAR-4, 48 h; procedure, shortened: as §1
# [43] = Cytotoxicity against human OVCAR5 cells after 48 hrs by SRB assay; type: functional; conditions: OVCAR-5, 48 h; procedure, shortened: as §1
# [44] = Cytotoxicity against human OVCAR8 cells after 48 hrs by SRB assay; type: functional; conditions: OVCAR-8, 48 h; procedure, shortened: as §1
# [45] = Cytotoxicity against human NCI-ADR-RES cells after 48 hrs by SRB assay; type: functional; procedure, shortened: as §1
# [46] = Cytotoxicity against human SKOV3 cells after 48 hrs by SRB assay; type: functional; conditions: SK-OV-3, 48 h; procedure, shortened: as §1
# [47] = tested on: 786-0; test: Cytotoxicity against human 786-0 cells after 48 hrs by SRB assay; type: functional; conditions: 786-0, 48 h; procedure, shortened: as §1
# [48] = tested on: A498; test: Cytotoxicity against human A498 cells after 48 hrs by SRB assay; type: functional; conditions: A498, 48 h; procedure, shortened: as §1
# [49] = tested on: ACHN; test: Cytotoxicity against human ACHN cells after 48 hrs by SRB assay; type: functional; procedure, shortened: as §1
# [50] = Cytotoxicity against human Caki1 cells after 48 hrs by SRB assay; type: functional; conditions: CAKI-1, 48 h; procedure, shortened: as §1
# [51] = Cytotoxicity against human RXF393 cells after 48 hrs by SRB assay; type: functional; conditions: RXF 393, 48 h; procedure, shortened: as §1
# [52] = tested on: SN12C; test: Cytotoxicity against human SN12C cells after 48 hrs by SRB assay; type: functional; procedure, shortened: as §1
# [53] = Cytotoxicity against human TK10 cells after 48 hrs by SRB assay; type: functional; conditions: TK-10, 48 h; procedure, shortened: as §2
# [54] = Cytotoxicity against human UO31 cells after 48 hrs by SRB assay; type: functional; conditions: UO-31, 48 h; procedure, shortened: as §2
# [55] = Cytotoxicity against human PC3 cells after 48 hrs by SRB assay; type: functional; conditions: PC-3, 48 h; procedure, shortened: as §1
# [56] = Cytotoxicity against human Hs578T cells assessed as reduction of cell viability after 48 hrs by calcein-AM-based fluorescence analysis; type: functional; conditions: Hs-578T
# Procedure, shortened: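 Cells seeded at 3,000 per well in DMEM with 10% FBS and left overnight at 37 °C. A range of compound concentrations or vehicle was then added for 48 h. Cells were washed with DPBS pH 7.4 and loaded with 2 μM calcein-AM for 30 min at 25 °C. Fluorescence read at ex 490/em 520 nm; viability is given relative to untreated control (100%). Mean ± s.d.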
smiles,measurement,setting,value
COc1cc(OC)cc(-c2n[nH]nc2-c2c[nH]c3ccccc23)c1,GI50,[1],75 nM
same,GI50,[2],29 nM
same,GI50,[3],76 nM
same,GI50,[4],31 nM
same,GI50,[5],17 nM
same,GI50,[6],44 nM
same,GI50,[7],37 nM
same,IC50,[8],13500 nM
same,GI50,[9],37 nM
same,GI50,[10],33 nM
same,GI50,[11],31 nM
same,GI50,[12],63 nM
same,GI50,[13],53 nM
same,GI50,[14],47 nM
same,GI50,[15],88 nM
same,GI50,[16],29 nM
same,GI50,[17],75 nM
same,GI50,[18],124 nM
same,GI50,[19],38 nM
same,GI50,[20],13 nM
same,GI50,[21],35 nM
same,GI50,[22],251 nM
same,GI50,[23],31 nM
same,GI50,[24],31 nM
same,GI50,[25],31 nM
same,GI50,[26],45 nM
same,GI50,[27],35 nM
same,GI50,[28],67 nM
same,GI50,[29],26 nM
same,GI50,[30],24 nM
same,GI50,[31],56 nM
same,GI50,[32],25 nM
same,GI50,[33],54 nM
same,GI50,[34],55 nM
same,GI50,[35],31 nM
same,GI50,[36],10 nM
same,GI50,[37],31 nM
same,GI50,[38],34 nM
same,GI50,[39],> 100000 nM
same,GI50,[40],34 nM
same,GI50,[41],28 nM
same,GI50,[42],2670 nM
same,GI50,[43],416 nM
same,GI50,[44],70 nM
same,GI50,[45],30 nM
same,GI50,[46],34 nM
same,GI50,[47],30 nM
same,GI50,[48],33 nM
same,GI50,[49],45 nM
same,GI50,[50],38 nM
same,GI50,[51],52 nM
same,GI50,[52],69 nM
same,GI50,[53],83 nM
same,GI50,[54],62 nM
same,GI50,[55],38 nM
COc1cc(-c2n[nH]nc2-c2cc3ccccc3o2)cc(OC)c1OC,GI50,[56],20 nM
